Measured values: ChEMBL document CHEMBL4765291, “Design, synthesis and biological evaluation of novel 3,4-dihydro-2(1H)-quinolinone derivatives as potential chitin synthase inhibitors and antifungal agents” (Eur J Med Chem, 2020)
In brackets after ≈: the same amount, converted by molar mass.

Legend:
Candida tropicalis = experiment: Inhibition of Candida tropicalis ATCC 750 chitin synthase at 300 ug/ml using UDP-GlcNAc as substrate relative to control; conditions: dose 300.0 µg/ml
Procedure, shortened: (§1)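 Chitin synthase prepared from C. tropicalis ATCC 750 by low- and high-speed centrifugation. DMSO stocks (10 mg/mL) diluted in 50 mM Tris-HCl pH 7.5; test concentrations 300–9.375 µg/mL. Chitin synthesized in WGA-coated wells, bound with WGA-HRP, washed, developed with TMB/H2O2, stopped with 2 M H2SO4, OD read. Duplicate; polyoxin B positive control.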

Candida albicans [1] = experiment: Antifungal activity against Candida albicans ATCC 90023 incubated for 48 hrs by two-fold broth dilution analysis; format: functional
Procedure, shortened: (§2)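 Stock solutions in DMSO, diluted to 0.25–512 µg/mL; two-fold serial broth dilution in 96-well plates. Fungi grown on modified Sabouraud chloramphenicol agar (1% peptone, 2% glucose, […]). Incubated 48 h at 37 °C, then MIC (µg/mL) recorded. Fluconazole and polyoxin B as positive controls; each group tested in triplicate.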

Cryptococcus neoformans = experiment: Antifungal activity against Cryptococcus neoformans ATCC 32719 incubated for 48 hrs by two-fold broth dilution analysis; format: functional; procedure, shortened: as §2
Aspergillus flavus = experiment: Antifungal activity against Aspergillus flavus ATCC 16870 incubated for 48 hrs by two-fold broth dilution analysis; format: functional; procedure, shortened: as §2
Staphylococcus aureus [2] = experiment: Antibacterial activity against methicillin-resistant Staphylococcus aureus N. 315; format: functional
Procedure, shortened: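 Two-fold serial broth dilution in 96-well plates per national clinical standard; beef extract peptone medium (1% peptone, 0.3% beef extract, 0.5% NaCl, […]). Compounds from DMSO stock diluted to test concentrations; incubation 18–24 h. MIC recorded; each group tested independently in triplicate.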

Candida albicans [3] = experiment: Antifungal activity against Candida albicans ATCC 76615 incubated for 48 hrs by two-fold broth dilution analysis; format: functional; procedure, shortened: as §2
Aspergillus fumigatus = experiment: Antifungal activity against Aspergillus fumigatus GIMCC 3.19 incubated for 48 hrs by two-fold broth dilution analysis; format: functional; procedure, shortened: as §2
Staphylococcus aureus [4] = experiment: Antibacterial activity against Staphylococcus aureus ATCC 25923; format: functional
Procedure, shortened: (§3)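 Two-fold serial broth dilution in 96-well plates following National Committee standards; compounds tested at different concentrations. Medium: beef extract peptone (1% peptone, 0.3% beef extract, 0.5% NaCl). Incubation 18–24 h. MIC recorded; streptomycin and norfloxacin as control drugs; each group tested in triplicate.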

Bacillus subtilis = experiment: Antibacterial activity against Bacillus subtilis ATCC 6633; format: functional; procedure, shortened: as §3
Pseudomonas aeruginosa = experiment: Antibacterial activity against Pseudomonas aeruginosa ATCC 9027; format: functional; procedure, shortened: as §3
Proteus vulgaris = experiment: Antibacterial activity against Bacillus proteus ATCC 8427; format: functional; procedure, shortened: as §3
Escherichia coli = experiment: Antibacterial activity against Escherichia coli JM 109
[5] = Inhibition of Candida tropicalis ATCC 750 chitin synthase using UDP-GlcNAc as substrate; procedure, shortened: as §1

Compound	inhibition (Candida tropicalis)	MIC (Candida albicans [1])	MIC (Cryptococcus neoformans)	MIC (Aspergillus flavus)	MIC (Staphylococcus aureus [2])	MIC (Candida albicans [3])	MIC (Aspergillus fumigatus)	MIC (Staphylococcus aureus [4])	MIC (Bacillus subtilis)	MIC (Pseudomonas aeruginosa)	MIC (Proteus vulgaris)	MIC (Escherichia coli)	IC50 [5]
O=C(/C=C/C(=O)NC1Cc2ccccc2NC1=O)Nc1ccccc1 (stereo unspecified)	35.7%	2 µg/mL (≈ 5.96 µM)	4 µg/mL (≈ 11.9 µM)	4 µg/mL (≈ 11.9 µM)	256 µg/mL (≈ 763 µM)	4 µg/mL (≈ 11.9 µM)	4 µg/mL (≈ 11.9 µM)	256 µg/mL (≈ 763 µM)	256 µg/mL (≈ 763 µM)	256 µg/mL (≈ 763 µM)	256 µg/mL (≈ 763 µM)	512 µg/mL (≈ 1530 µM)	
Cc1ccc(NC(=O)/C=C/C(=O)NC2Cc3ccccc3NC2=O)cc1 (stereo unspecified)	58.7%	2 µg/mL (≈ 5.72 µM)	16 µg/mL (≈ 45.8 µM)	4 µg/mL (≈ 11.4 µM)	256 µg/mL (≈ 733 µM)	4 µg/mL (≈ 11.4 µM)	4 µg/mL (≈ 11.4 µM)	128 µg/mL (≈ 366 µM)	512 µg/mL (≈ 1470 µM)	512 µg/mL (≈ 1470 µM)	256 µg/mL (≈ 733 µM)	256 µg/mL (≈ 733 µM)	260 µM
CN[C@@H]1[C@H](O[C@H]2[C@H](O[C@H]3[C@H](O)[C@@H](O)[C@H](N=C(N)N)[C@@H](O)[C@@H]3N=C(N)N)O[C@@H](C)[C@]2(O)C=O)O[C@@H](CO)[C@H](O)[C@H]1O [STREPTOMYCIN]					16 µg/mL (≈ 27.5 µM)			32 µg/mL (≈ 55 µM)	8 µg/mL (≈ 13.8 µM)	8 µg/mL (≈ 13.8 µM)	16 µg/mL (≈ 27.5 µM)	32 µg/mL (≈ 55 µM)	
O=C(/C=C/C(=O)NC1Cc2ccccc2NC1=O)Nc1ccccc1[N+](=O)[O-] (stereo unspecified)	53.3%	2 µg/mL (≈ 5.26 µM)	4 µg/mL (≈ 10.5 µM)	4 µg/mL (≈ 10.5 µM)	256 µg/mL (≈ 673 µM)	4 µg/mL (≈ 10.5 µM)	8 µg/mL (≈ 21 µM)	128 µg/mL (≈ 337 µM)	256 µg/mL (≈ 673 µM)	256 µg/mL (≈ 673 µM)	256 µg/mL (≈ 673 µM)	256 µg/mL (≈ 673 µM)	320 µM
Cc1cc(C)cc(NC(=O)/C=C/C(=O)NC2Cc3ccccc3NC2=O)c1 (stereo unspecified)	71.5%	2 µg/mL (≈ 5.5 µM)	16 µg/mL (≈ 44 µM)	1 µg/mL (≈ 2.75 µM)	512 µg/mL (≈ 1410 µM)	4 µg/mL (≈ 11 µM)	2 µg/mL (≈ 5.5 µM)	128 µg/mL (≈ 352 µM)	256 µg/mL (≈ 704 µM)	256 µg/mL (≈ 704 µM)	512 µg/mL (≈ 1410 µM)	256 µg/mL (≈ 704 µM)	190 µM
O=C(/C=C/C(=O)NC1Cc2ccccc2NC1=O)Nc1cccc([N+](=O)[O-])c1 (stereo unspecified)	49.3%	2 µg/mL (≈ 5.26 µM)	4 µg/mL (≈ 10.5 µM)	4 µg/mL (≈ 10.5 µM)	256 µg/mL (≈ 673 µM)	4 µg/mL (≈ 10.5 µM)	8 µg/mL (≈ 21 µM)	128 µg/mL (≈ 337 µM)	256 µg/mL (≈ 673 µM)	512 µg/mL (≈ 1350 µM)	256 µg/mL (≈ 673 µM)	128 µg/mL (≈ 337 µM)	
NC(=O)OC[C@H](O)[C@@H](O)[C@H](N)C(=O)N[C@H](C(=O)O)[C@H]1O[C@@H](n2cc(CO)c(=O)[nH]c2=O)[C@H](O)[C@@H]1O [POLYOXIN B]	87.5%	4 µg/mL (≈ 7.88 µM)	4 µg/mL (≈ 7.88 µM)	4 µg/mL (≈ 7.88 µM)		2 µg/mL (≈ 3.94 µM)	2 µg/mL (≈ 3.94 µM)						90 µM
OC(Cn1cncn1)(Cn1cncn1)c1ccc(F)cc1F [FLUCONAZOLE]		1 µg/mL (≈ 3.27 µM)	2 µg/mL (≈ 6.53 µM)	2 µg/mL (≈ 6.53 µM)		1 µg/mL (≈ 3.27 µM)	2 µg/mL (≈ 6.53 µM)						
O=C(/C=C/C(=O)NC1Cc2ccccc2NC1=O)Nc1ccc(Br)cc1 (stereo unspecified)	40.3%	2 µg/mL (≈ 4.83 µM)	16 µg/mL (≈ 38.6 µM)	4 µg/mL (≈ 9.66 µM)	256 µg/mL (≈ 618 µM)	2 µg/mL (≈ 4.83 µM)	4 µg/mL (≈ 9.66 µM)	128 µg/mL (≈ 309 µM)	512 µg/mL (≈ 1240 µM)	512 µg/mL (≈ 1240 µM)	512 µg/mL (≈ 1240 µM)	512 µg/mL (≈ 1240 µM)	
Cc1ccccc1NC(=O)/C=C/C(=O)NC1Cc2ccccc2NC1=O (stereo unspecified)	67.3%	2 µg/mL (≈ 5.72 µM)	16 µg/mL (≈ 45.8 µM)	4 µg/mL (≈ 11.4 µM)	256 µg/mL (≈ 733 µM)	1 µg/mL (≈ 2.86 µM)	4 µg/mL (≈ 11.4 µM)	128 µg/mL (≈ 366 µM)	512 µg/mL (≈ 1470 µM)	512 µg/mL (≈ 1470 µM)	256 µg/mL (≈ 733 µM)	256 µg/mL (≈ 733 µM)	380 µM
